# Laboratory results as given in publication PMC4618649 (Pharmacology Research & Perspectives, 2015).
# Read-outs that look alike come from different tables or passages of the source.
# How the values were obtained:
# [1] = Phase 1 disposition study: excretion and mass balance; format: in vivo, human
# In short: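 Five healthy males received a single oral 100 mg dose containing ~100 μCi 14C-label. Urine and feces were collected to 216 h, and expired air at selected times to 48 h for 14CO2. Radioactivity was counted by liquid scintillation, either directly (urine, expired air) or after combustion (feces). Cumulative fraction of dose was summed over collection periods.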
# [2] = ref Mantlo and Escribano [2014]; Cannady 2013; cited from earlier work
# [3] = target: CYP3A (rCYP3A4) (Homo sapiens, UniProt P08684); test: Substrate depletion by human recombinant CYP3A4; format: in vitro ADME
# In short: (§1)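 Human recombinant CYPs were insect-cell microsomes, with CYPb5 co-expressed if available, plus a no-CYP membrane control. Test compound (30 or 300 nmol/L) was incubated with matrix (0.25 mg/mL) and buffer. NADPH (1 mmol/L) started the reaction, and acetonitrile with internal standard stopped it after 5 or 30 min. CLint came from −kdep and the amount of rCYP, scaled to HLM by relative activity factor.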
# [4] = Phase 1 disposition study: metabolite radioprofiling in plasma and feces; format: in vivo, human; conditions: for Percent dose mean excreted in feces: single oral 100 mg 14C-evacetrapib
# In short: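 Samples came from five healthy males after a single oral 100 mg dose (~100 μCi 14C). Plasma, feces and urine were extracted, dried and reconstituted in DMSO/acetonitrile/10 mmol/L ammonium acetate (1:3:3). Metabolites were separated by HPLC, and fractions were counted to build radiochromatograms. Structures were identified by LC/MS and LC/MS/MS (ion trap, plus Orbitrap accurate mass) in positive ion mode.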
# [5] = ref Mantlo and Escribano [2014]; Cannady 2013; cited from earlier work; remark: listed apart in the source
# [6] = patients with dyslipidemia, alone or with statins; ref Nicholls et al. [2011]; cited from earlier work
# [7] = Substrate depletion in human liver microsomes; format: in vitro ADME; conditions: both, human, human liver microsomes
# [8] = test system: Human liver microsomes (HLMs); test: Substrate depletion in human liver microsomes; format: in vitro ADME; conditions: largest k calculated, used to approximate first-order conditions; HLMs 0.25 mg/mL
# [9] = target: T1, CYP2C8 (rCYP2C8) (Homo sapiens, UniProt P10632); test: Substrate depletion by human recombinant CYP2C8; format: in vitro ADME; conditions: human, recombinant CYP2C8 Supersomes (insect cell microsomes)
# T1 sequence (P10632 1-490): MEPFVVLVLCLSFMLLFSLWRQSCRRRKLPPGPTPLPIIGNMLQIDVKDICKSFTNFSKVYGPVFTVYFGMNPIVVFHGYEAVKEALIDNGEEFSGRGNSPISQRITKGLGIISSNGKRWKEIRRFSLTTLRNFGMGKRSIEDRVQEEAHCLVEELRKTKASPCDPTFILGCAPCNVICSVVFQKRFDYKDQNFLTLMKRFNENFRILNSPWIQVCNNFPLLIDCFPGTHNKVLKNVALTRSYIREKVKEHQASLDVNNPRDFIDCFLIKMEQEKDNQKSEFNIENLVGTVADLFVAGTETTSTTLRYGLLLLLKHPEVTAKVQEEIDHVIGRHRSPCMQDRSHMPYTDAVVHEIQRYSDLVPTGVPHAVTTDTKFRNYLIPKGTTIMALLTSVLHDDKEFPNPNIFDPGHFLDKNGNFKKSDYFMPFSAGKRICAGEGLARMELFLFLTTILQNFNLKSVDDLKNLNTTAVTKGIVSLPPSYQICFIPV
# In short: as §1
# [10] = target: T2, rCYP2C8 (Homo sapiens, UniProt P10632); test: Substrate depletion by human recombinant CYP2C8; format: in vitro ADME; conditions: rCYP2C8
# T2 sequence (P10632 1-490): T1 sequence (P10632 1-490)
# In short: as §1
# [11] = Phase 1 DDI study with ketoconazole in healthy subjects; format: in vivo, human; conditions: for Ratio of geometric LS means, AUC(0–∞), evacetrapib + ketoconazole versus evacetrapib (90% CI) / Ratio of geometric LS means, Cmax, evacetrapib + ketoconazole versus evacetrapib (90% CI): 100 mg evacetrapib, 400 mg ketoconazole daily; for CL/F: geometric mean (% CV)
# In short: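 Twelve fasted healthy adults of both sexes (18–65 y, BMI 18–32 kg/m2) took part in a fixed-sequence study. Period 1 was a single oral 100 mg of test compound, sampled predose to 168 h. After a ≥14-day washout, Period 2 was ketoconazole 400 mg daily for 14 days with 100 mg test compound on Day 5, sampled for 240 h. Plasma LC/MS/MS range was 1–1000 ng/mL. Analysis was noncompartmental, with log ANOVA (treatment fixed, subject random) and 90% CIs; tmax was compared by Wilcoxon test. Adverse events were recorded.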
# [12] = format: in vivo, human; conditions: for % AUC(tlast–∞): geometric mean (range)
# In short: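 Five healthy males received a single oral 100 mg dose containing ~100 μCi 14C-label, with blood sampled to 192 h. Plasma parent was measured by LC/MS/MS (range 1–1000 ng/mL). Total radioactivity was counted by liquid scintillation, directly in plasma and after combustion for whole blood. Parameters were derived noncompartmentally. Adverse events were recorded.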
# [13] = Phase 1 DDI study with gemfibrozil in healthy subjects; format: in vivo, human; conditions: for Ratio of geometric LS means, AUC(0–τ), evacetrapib + gemfibrozil versus evacetrapib (90% CI) / Ratio of geometric LS means, Cmax, evacetrapib + gemfibrozil versus evacetrapib (90% CI): 130 mg QD, 600 mg gemfibrozil BID
# [14] = both, human, plasma, oral, 100 mg
# [15] = both, human, plasma, oral, 400 mg
# [16] = male, human, plasma, oral, 100 mg
# [17] = both, human, plasma, oral, 130 mg
# Chain of CYP3A (rCYP3A4) (P08684 whole entry): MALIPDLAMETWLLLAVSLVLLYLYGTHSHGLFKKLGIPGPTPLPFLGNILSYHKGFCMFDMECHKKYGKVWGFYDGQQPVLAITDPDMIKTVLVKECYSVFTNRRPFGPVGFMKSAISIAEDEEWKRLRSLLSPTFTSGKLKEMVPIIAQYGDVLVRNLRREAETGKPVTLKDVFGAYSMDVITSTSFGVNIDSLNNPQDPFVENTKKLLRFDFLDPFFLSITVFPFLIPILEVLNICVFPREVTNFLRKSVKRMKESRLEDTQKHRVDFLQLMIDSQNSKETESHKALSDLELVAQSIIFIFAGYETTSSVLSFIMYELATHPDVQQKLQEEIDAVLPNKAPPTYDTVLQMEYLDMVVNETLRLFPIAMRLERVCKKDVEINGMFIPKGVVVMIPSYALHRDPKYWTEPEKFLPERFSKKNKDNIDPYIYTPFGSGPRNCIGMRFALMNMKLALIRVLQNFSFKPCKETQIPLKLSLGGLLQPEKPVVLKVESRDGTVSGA
smiles,measurement,setting,value
Cc1cc(C)c2c(c1)[C@@H](N(Cc1cc(C(F)(F)F)cc(C(F)(F)F)c1)c1nnn(C)n1)CCCN2C[C@H]1CC[C@H](C(=O)O)CC1 [evacetrapib],dose excreted in feces,"[1]; mean (±SD), up to 216 h",93.1 % of the dose
same,dose excreted in urine,"[1]; mean (±SD), up to 216 h",2.30 % of the dose
same,levels of radioactivity in expired air,[1]; samples up to 48 h,negligible
same,drug solubility,[2],poor
same,microsomal CLint,"[3]; human, recombinant CYP3A4 Supersomes (insect cell microsomes)",186 µL/min/mg
same,CLint,[3]; rCYP3A4 representing CYP3A,4.257 μL × min^−1 × pmol CYP^−1
same,−kdep,[3]; rCYP3A4 representing CYP3A,0.002608 s⁻¹
same,radioactive peaks in plasma,"[4]; 24-h plasma samples, detected in only 3 subjects",only quantifiable radioactive peak
same,dose eliminated via CYP-mediated (oxidative) metabolism,[4]; from fecal metabolites,Approximately 70%
same,Dose eliminated in the select feces through 192 h postdose,[4]; percent dose mean,89.86%
same,Percent dose mean excreted in feces,[4],17 % of the dose
same,Percent dose mean excreted in feces,[4]; listed as Evacetrapib,16.80 % of the dose
same,fraction of evacetrapib eliminated by CYPs,[4]; used in the static model,"~1 For determinations of fm, CYP3A4-mediated metabolism was considered to represent total CPY3A-mediated metabolism AUCi/AUC = 1/(1-fmCYP3A × fraction of evacetrapib eliminated by CYPs) where the fraction of evacetrapib eliminated by CYPs is approximately 0.7."
same,protein binding,[5],high
same,HDL-C levels,[6],increased
same,LDL-C levels,[6],decreased
same,"changes in blood pressure, aldosterone, cortisol, or electrolytes",[6],without producing substantial changes
same,microsomal CLint,[7],138 µL/min/mg
same,substrate depletion rate constant k in HLMs,[8],0.0345 min⁻¹
same,microsomal CLint,[9],19.9 µL/min/mg
same,CLint,[10],0.712 μL × min^−1 × pmol CYP^−1
same,−kdep,[10],0.000707 s⁻¹
same,"Ratio of geometric LS means, AUC(0–∞), evacetrapib + ketoconazole versus evacetrapib (90% CI)",[11],2.37
same,"Ratio of geometric LS means, Cmax, evacetrapib + ketoconazole versus evacetrapib (90% CI)",[11],1.94
same,"Ratio of geometric LS means, AUC(0–∞), evacetrapib + ketoconazole versus evacetrapib (90% CI)",[11]; listed as Evacetrapib,"2.37 (1.77, 3.18)"
same,"Ratio of geometric LS means, Cmax, evacetrapib + ketoconazole versus evacetrapib (90% CI)",[11]; listed as Evacetrapib,"1.94 (1.39, 2.72)"
same,AUC(0-inf),[11]; [14],5260 ng·h/mL
same,Cmax,[11]; [14],332 ng/mL
same,Tmax,[11]; [14],3 h
same,Vd/F,[11]; [14],861 L
same,Tmax,[11]; [15],3 h
same,Vd/F,[11]; [15],592 L
same,half-life,[11]; [15],63.2 h
same,TEAEs considered mild,[11]; evacetrapib alone or in combination with ketoconazole,16
same,TEAEs reported,"[11]; evacetrapib alone or in combination with ketoconazole, reported by 5 subjects",18
same,CL/F,[11]; evacetrapib alone,19.0 (51) L/h
same,CL/F,[11]; with 400 mg ketoconazole,8.24 (57) L/h
same,difference in median tmax between treatments,[11]; with versus without ketoconazole,no difference
same,Average (%) of total radioactivity attributed to evacetrapib,"[12]; based on AUC(0–36), plasma",66%
same,Average (%) of total radioactivity attributed to evacetrapib,"[12]; based on AUC(0–∞), plasma",52%
same,Average (%) of total radioactivity attributed to evacetrapib,"[12]; based on Cmax, plasma",82%
same,% AUC(tlast–∞),"[12]; blood total radioactivity, N = 4",21 (18–24) ^2%
same,association of evacetrapib-related material with red blood cells,[12]; from blood-to-plasma radioactivity ratios and hematocrit,negligible
same,AUC(0-t),[12]; [16],6250 ng·h/mL
same,Cmax,[12]; [16],777 ng/mL
same,Vd/F,[12]; [16],564 L
same,half-life,[12]; [16],32.3 h
same,AUC(0-inf),"[12]; male, human, plasma, po, 100 mg",8250 ng·h/mL
same,CL/F,"[12]; plasma evacetrapib, geometric mean (CV)",12.1 (20) L/h
same,% AUC(tlast–∞),[12]; plasma evacetrapib,1 (0–4) %
same,% AUC(tlast–∞),[12]; plasma total radioactivity,19 (13–26) %
same,treatment-emergent adverse events (TEAEs) reported,"[12]; reported by 2 of 5 subjects, single 100-mg dose",5
same,AEs related to evacetrapib as judged by the investigator,[12]; single 100-mg dose,Three
same,severity of all AEs,[12]; single 100-mg dose,mild
same,"Ratio of geometric LS means, AUC(0–τ), evacetrapib + gemfibrozil versus evacetrapib (90% CI)",[13],0.996
same,"Ratio of geometric LS means, Cmax, evacetrapib + gemfibrozil versus evacetrapib (90% CI)",[13],1.02
same,"Ratio of geometric LS means, AUC(0–τ), evacetrapib + gemfibrozil versus evacetrapib (90% CI)",[13]; listed as Evacetrapib,"0.996 (0.922, 1.08)"
same,"Ratio of geometric LS means, Cmax, evacetrapib + gemfibrozil versus evacetrapib (90% CI)",[13]; listed as Evacetrapib,"1.02 (0.933, 1.11)"
same,AEs considered to be related to the study drug,[13]; 5 of 24 subjects who received evacetrapib alone and/or with gemfibrozil,10
same,Tmax,"[13]; both, human, plasma, oral",3 h
same,AUC,[13]; [17],11300 ng·h/mL
same,Cmax,[13]; [17],1270 ng/mL
same,Tmax,[13]; [17],4 h
same,severity of all AEs,"[13]; human, in vivo",mild
same,AEs reported,"[13]; whole study, reported by 12 subjects",28
same,difference in median tmax between treatments,[13]; with versus without gemfibrozil,no significant difference
"CC(=O)N1CCN(c2ccc(OCC3COC(Cn4ccnc4)(c4ccc(Cl)cc4Cl)O3)cc2)CC1 (stereo not shown) [ketoconazole, reference compound]",TEAEs considered moderate,[11]; reported by subjects who received ketoconazole alone,2
